Screening data as filed in PubChem BioAssay.
M1 antag: antagonists of rat M1 muscarinic receptor; Muscarinic acetylcholine receptor M1 (Rattus norvegicus), P08482; CHO-M1 cells, Fluo-4 calcium, ACh EC80 antagonist mode; stronger effect = lower value; B-score at 10 µM; actives 3.4% (n = 64,000); AID 628, 2007;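 active = calcium fluorescence response, raw or row-and-column corrected B-score, differing from the plate sample mean either way at a set confidence level, mostly lower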
M1 agonist: M1 muscarinic receptor agonists, primary screen, CHO-M1 cells, Fluo-4 calcium, agonist mode; Fluo-4 calcium fluorescence; stronger effect = higher value; B-score at 10 µM; actives 3% (n = 64,000); AID 626, 2007;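 active = fluorescence rise, raw or as B-score row- and column-corrected plate score, outside the 99.7% band of its plate's samples, either direction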
S1P3 agonist: human S1P3 receptor agonists, primary screen, cell-based, primary and confirmation, NFAT-BLA reporter. Sphingosine 1-phosphate receptor 3 (Homo sapiens), Q99500. S1P3 NFAT-BLA reporter cells, agonism, FRET ratio; relative to 1 µM S1P, basal subtracted. activation, % at 4.5 µM. actives 0.1% (n = 60,000). AID 373, 2006;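 active = activation above the screen-wide mean plus 3 SD, cut at about 4.5% in these data, passing the limit was not always enough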
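material = human S1P3 NFAT-BLA reporter CHO cells | schedule = 4 h compound at 37 °C, 2 h substrate at RT | measured by = fluorescent BLA substrate, ex 405 nm, em 460/535 nm ratio | controls = 1 µM S1P reference | replication = primary once, confirmation triplicate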
S1P1 ag-PAM: S1P1 agonists and agonism potentiators, primary screen, cell-based, primary and confirmation screens, CRE-bla reporter; S1P1 CRE-bla cells, forskolin, beta-lactamase FRET, potentiator mode; S1P1 agonist co-added at EC20, 2 nM; 100% = saturating reference agonist, 0% = basal; activation, % at 9.5 µM; actives 0.57% (n = 56,000);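 active = activation above a cutoff set at the mean activation of all tested compounds plus 3 SD, cut at about 54% in these data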;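 also: forskolin at 4 µM as EC80 and the EC20 agonist is SEW2871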
D1 mod: D1 CRE-luciferase signal change, two-sided – cell-based, HEK293 D1, dopamine EC30, D1 allosteric modulator project, primary screen; actives 5.9% (n = 58,000); D(1A) dopamine receptor (Homo sapiens), P21728; B-score at 10 µM; dopamine EC30 potentiation; actives deviate in either direction; AID 641, 2007;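 active = luminescence count or its row- and column-corrected plate score outside the 99.7% band of the plate's sample wells, on either side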
Target sequence (P21728 whole entry, looked up): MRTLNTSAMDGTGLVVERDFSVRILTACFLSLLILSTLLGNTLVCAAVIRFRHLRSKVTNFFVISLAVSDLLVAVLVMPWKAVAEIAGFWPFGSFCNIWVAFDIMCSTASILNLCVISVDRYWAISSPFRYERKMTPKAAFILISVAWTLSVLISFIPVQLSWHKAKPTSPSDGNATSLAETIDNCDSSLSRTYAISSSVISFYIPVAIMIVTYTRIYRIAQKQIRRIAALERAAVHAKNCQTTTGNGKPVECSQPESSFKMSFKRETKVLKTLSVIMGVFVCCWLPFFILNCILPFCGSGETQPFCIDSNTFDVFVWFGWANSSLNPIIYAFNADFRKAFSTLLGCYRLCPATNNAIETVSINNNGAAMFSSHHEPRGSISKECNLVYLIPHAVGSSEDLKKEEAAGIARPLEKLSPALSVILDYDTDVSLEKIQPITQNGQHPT
TNAP act DEA: human TNAP enzyme activators, primary screen, biochemical, luminescent, intermediate phosphate acceptor level; Alkaline phosphatase, tissue-nonspecific isozyme (Homo sapiens), P05186; 64,000 tested, under 10 active; purified TNAP, CDP-star luminescence, 100 mM DEA, 30 min; stronger effect = higher value; scale: 0 levamisole-inhibited, 1 vehicle-only enzyme; AID 813, 2007; activation factor at 20 µM;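 active = activation factor of at least 2 at 20 µM, relative to controls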
D1 PAM confirm: D1 receptor positive allosteric modulators, retest, confirmation, cell-based, HEK293 D1, CRE-luciferase, duplicate; shares compounds with D1 mod; dopamine EC30 potentiation; stronger effect = higher value; luminescence at 10 µM; actives 88% (n = 2,200); AID 642, 2007;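 active = luminescence in either of two replicates above the same-plate mean plus 3 SD of the low-dose dopamine control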
D1 no dopamine: D1 receptor agonism without dopamine, confirmation, mechanism study for D1 allosteric modulator project, cell-based, HEK293 D1, CRE-luciferase, secondary assay 1; shares compounds with D1 mod; luminescence, no dopamine; stronger effect = higher value; luminescence at 10 µM; actives 0.8% (n = 1,900); AID 646, 2007; in the data active = luminescence above about 3900
Isoprot counter: alters isoproterenol CRE-luciferase response in HEK293 cells; shares compounds with D1 mod; HEK293 D1 CRE-luciferase, isoproterenol EC30 counter-screen; stronger effect = higher value; luminescence at 10 µM; actives 63% (n = 2,200);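 active = luminescence in either replicate above plate mean of wells with a partly effective reference agonist dose plus 3 SD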;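 also: isoproterenol raises cAMP through native beta-adrenoceptor Gs so signal bypasses D1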
Of the large screens only hits and unclear results are named; the others gave an inactive call (follow-up assays come after a bar, where shown). A selection: hits, their analogues and other compounds. The true share with any hit is near 11%.

COc1cccc(N(C(=O)c2cccs2)c2nc3ccccc3s2)c1	D1 mod 7.59 | D1 PAM confirm 7024 | Isoprot counter 2952
c1ccc(Nc2cc(-c3ccccc3)nc3ncnn23)cc1	D1 mod 7.92 | D1 PAM confirm 15552 | D1 no dopamine inactive | Isoprot counter 4008
O=C(Cn1cnc2ccccc2c1=O)NCc1ccco1	none (no result: S1P1 ag-PAM)
CCC(C)(C)NC(=O)CN(C(=O)c1snc(C(N)=O)c1N)c1ccc2c(c1)OCCO2	D1 mod 6.58 | D1 PAM confirm inactive | D1 no dopamine inactive | Isoprot counter inactive
c1ccc(-c2cnnc(SCc3cn4cccnc4n3)n2)cc1	D1 mod 8.52 | D1 PAM confirm 14784 | D1 no dopamine inactive | Isoprot counter 3272
Nc1nc(Nc2ccc(Cl)cc2Cl)nc(C(F)(F)F)n1	D1 mod 10.9 | D1 PAM confirm 13920 | Isoprot counter 3436
Cc1c(C(=O)N2CCOCC2)sc2nc(-c3ccccc3)cn12	none
CCCSc1nnc(-c2ccccc2N)c(=O)[nH]1	none
CCOc1nc(OCC)nc(N2CCC(C)CC2)n1	D1 mod 27.2 | D1 PAM confirm 26964 | D1 no dopamine inactive | Isoprot counter 6496
COc1ccc(NC(=O)CSc2nnc(Cn3c(=O)sc4ccccc43)n2C)c(OC)c1	none (no result: D1 mod)
Cc1ccc2nc(NC3=NCN(Cc4cccnc4)CN3)nc(C)c2c1	none (no result: D1 mod)
CCCCCn1c(-c2ccco2)nc2nc3ccccc3nc21	D1 mod 12 | D1 PAM confirm 18024 | D1 no dopamine inactive | Isoprot counter 3868
COc1cc2c(cc1OC)CN(C(=O)c1ccccc1C(=O)O)CC2	none
CCN(CC)C(=O)c1sc(NC(=O)Cc2cccs2)c(C#N)c1C	D1 mod 6.9 | D1 PAM confirm 11496 | D1 no dopamine inactive | Isoprot counter inactive
COc1cccc(-n2nnnc2SCC(=O)N2CCCc3ccccc32)c1	none
O=C(NCc1ccco1)c1nn(-c2ccccc2)c(=O)c2ccccc12	D1 mod 5.2 | D1 PAM confirm 15012 | D1 no dopamine inactive | Isoprot counter inactive
O=C(CN1C(=O)CCS(=O)(=O)c2ccccc21)Nc1cccc(F)c1	none (no result: S1P3 agonist, S1P1 ag-PAM)
COC(=O)c1sc(=S)sc1C(=O)OC	D1 mod 3.29 | D1 PAM confirm 8136 | D1 no dopamine inactive | Isoprot counter inactive
CCc1cc(=O)oc2cc(OCC(=O)O)c(Cl)cc12	none (no result: S1P1 ag-PAM)
CC(C)(O)C#Cc1ccccc1C(=O)NC(CC(N)=O)C(=O)O (stereo not given)	none
CCOc1ccc2cc(C#N)c(SCC(=O)N3CCC(C)CC3)nc2c1	D1 mod 7.23 | D1 PAM confirm 6372 | D1 no dopamine inactive | Isoprot counter 3440
CC12CCC(C(=O)N3CCN(Cc4ccccc4)CC3)(OC1=O)C2(C)C (stereo not given)	none
CC(C)CNC(=O)CN(C1CCCCC1)S(=O)(=O)c1ccccc1	none (no result: S1P3 agonist, S1P1 ag-PAM)
